Data published in ChEMBL document CHEMBL1135714, “New neplanocin analogues. 12. Alternative synthesis and antimalarial effect of (6'R)-6'-C-methylneplanocin A, a potent AdoHcy hydrolase inhibitor” (J Med Chem, 2002).

Legend:
[1] = The compound was tested for the dose required to cause 50% suppression of Plasmodium berghei growth in mice.; type: functional, Mus musculus
How it was run: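 Four-day suppressive test in ICR mice infected with P. berghei NK 65, five per group. DMSO solutions were injected intraperitoneally daily on days 0–3 at 0.1–20 mg/kg/day, against infected DMSO-dosed controls. Day-4 parasitemia came from Giemsa-stained tail-blood smears, 1 × 10⁴ erythrocytes per film. EC50 is the dose giving 50% suppression of parasite growth.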

[2] = The compound was tested for survival of the ICR mice (infected with Plasmodium berghei) as a symptom indicative of toxicity on day 4, at a dose of 0.1 mg/kg/day; type: functional, Mus musculus
How it was run: (§1)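 P. berghei (NK 65 strain)-infected ICR mice, groups of five; compound in DMSO given intraperitoneally once daily for four consecutive days starting day 0; five infected DMSO-dosed mice as controls; survival counted on day 4 as toxicity indicator; Giemsa-stained tail blood smears, 1 × 10⁴ erythrocytes per film, for parasitemia.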

[3] = The compound was tested for survival of the ICR mice (infected with Plasmodium berghei) as a symptom indicative of toxicity on day 4, at a dose of 0.5 mg/kg/day; type: functional, Mus musculus; how it was run: as §1
[4] = The compound was tested for survival of the ICR mice (infected with Plasmodium berghei) as a symptom indicative of toxicity on day 4, at a dose of 1.0 mg/kg/day; type: functional, Mus musculus; how it was run: as §1
[5] = The compound was tested for survival of the ICR mice (infected with Plasmodium berghei) as a symptom indicative of toxicity on day 4, at a dose of 10 mg/kg/day; type: functional, Mus musculus; how it was run: as §1
[6] = The compound was tested for survival of the ICR mice (infected with Plasmodium berghei) as a symptom indicative of toxicity on day 4, at a dose of 20 mg/kg/day; type: functional, Mus musculus; how it was run: as §1
[7] = The compound was tested for survival of the ICR mice (infected with Plasmodium berghei) as a symptom indicative of toxicity on day 4, at a dose of 2 mg/kg/day; type: functional, Mus musculus; how it was run: as §1
[8] = The compound was tested for survival of the ICR mice (infected with Plasmodium berghei) as a symptom indicative of toxicity on day 4, at a dose of 5 mg/kg/day; type: functional, Mus musculus; how it was run: as §1
[9] = test system: Plasmodium berghei; experiment: Parasitaemia (%) in tail blood smears from Plasmodium berghei infected ICR mice (Mus musculus) after 4 days; type: functional
How it was run: (§2)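 P. berghei NK 65-infected ICR mice, five per group. Compounds in DMSO were given intraperitoneally once daily for four consecutive days from day 0, at 0.1–20 mg/kg/day. Five infected DMSO-dosed mice served as controls. On day 4, Giemsa-stained tail-blood thin films were read by microscopy, with 1 × 10⁴ erythrocytes counted per film, to give % parasitemia.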

[10] = test system: Plasmodium berghei; experiment: Parasitaemia (%) in tail blood smears from Plasmodium berghei infected ICR mice (Mus musculus) at 0.1 mg/kg/day for 4 days; type: functional; how it was run: as §2
[11] = test system: Plasmodium berghei; experiment: Parasitaemia (%) in tail blood smears of Plasmodium berghei infected ICR mice (Mus musculus) at 0.5 mg/kg/day after 4 days; type: functional; how it was run: as §2
[12] = test system: Plasmodium berghei; experiment: Parasitaemia (%) in tail blood smears of Plasmodium berghei infected ICR mice (Mus musculus) at 1.0 mg/kg/day after 4 days; type: functional; how it was run: as §2
[13] = test system: Plasmodium berghei; experiment: Parasitaemia (%) in tail blood smears of Plasmodium berghei infected ICR mice (Mus musculus) at 10 mg/kg/day after 4 days; type: functional; how it was run: as §2
[14] = test system: Plasmodium berghei; experiment: Parasitaemia (%) in tail blood smears of Plasmodium berghei infected ICR mice (Mus musculus) at 20 mg/kg/day after 4 days; type: functional; how it was run: as §2
[15] = test system: Plasmodium berghei; experiment: Parasitaemia (%) in tail blood smears of Plasmodium berghei infected ICR mice (Mus musculus) at 2 mg/kg/day after 4 days; type: functional; how it was run: as §2
[16] = test system: Plasmodium berghei; experiment: Parasitaemia (%) in tail blood smears of Plasmodium berghei infected ICR mice (Mus musculus) at 5 mg/kg/day after 4 days; type: functional; how it was run: as §2
[17] = test system: KATO III stomach cancer cell line; experiment: The compound was tested for cytotoxicity against the growth of human gastric carcinoma cell line ( KATO III ).; type: functional, cell-based
[18] = test system: Plasmodium berghei; experiment: Parasitaemia (%) in tail blood smears from Plasmodium berghei infected ICR mice (Mus musculus) at 0.1-mg/kg/day for 4 days; type: functional; how it was run: as §2
[19] = test system: Plasmodium berghei; experiment: Parasitaemia (%) in tail blood smears from Plasmodium berghei infected ICR mice (Mus musculus) at 0.5-mg/kg/day for 4 days; type: functional; how it was run: as §2
[20] = test system: Vero; experiment: The compound was tested for cytotoxicity against monkey kidney cell line ( Vero ).; type: functional, cell-based; conditions: Chlorocebus sabaeus
[21] = test system: Plasmodium falciparum; experiment: In vitro antimalarial activity against Plasmodium falciparum
[22] = The compound was tested for survival of the ICR mice (infected with Plasmodium berghei) as a symptom indicative of toxicity on day 4, at different doses 20 mg/kg/day; type: functional, Mus musculus; how it was run: as §1
[23] = test system: Plasmodium berghei; experiment: Percent parasitaemia in tail blood smears from Plasmodium berghei infected ICR mice (Mus musculus) at 0.5-mg/kg/day after 4 days; type: functional; how it was run: as §2

Compound: CCN(CC)CCCC(C)Nc1ccnc2cc(Cl)ccc12 (stereo not given) [CHLOROQUINE]
- EC50 [1]: 1.8 mg/kg/day
- Survival [2]: 5
- Survival [3]: 5
- Survival [4]: 5
- Survival [5]: 5
- Survival [6]: 5
- Survival [7]: 5
- Survival [8]: 5
- Parasitemia [9]: 21%
- Parasitemia [10]: 21%
- Parasitemia [11]: 20%
- Parasitemia [12]: 18%
- Parasitemia [13]: 2%
- Parasitemia [14]: 1%
- Parasitemia [15]: 7%
- Parasitemia [16]: 3%

Compound: C[C@@H](O)C1=C[C@@H](n2cnc3c(N)ncnc32)[C@H](O)[C@@H]1O
- EC50 [1]: 1 mg/kg/day
- Survival [2]: 5
- Survival [3]: 5
- Survival [4]: 5
- Survival [5]: 5
- Survival [6]: 2
- Survival [7]: 5
- Survival [8]: 5
- IC50 [17]: 1.1 µM
- Parasitemia [9]: 21%
- Parasitemia [18]: 21%
- Parasitemia [19]: 21%
- Parasitemia [12]: 10%
- Parasitemia [13]: 2%
- Parasitemia [15]: 5%
- Parasitemia [16]: 2%
- IC50 [20]: > 1800 µM
- IC50 [21]: 0.1 µM

Compound: Nc1ncnc2c1ncn2[C@@H]1C=C(CO)[C@@H](O)[C@H]1O [NEOPLANOCIN A]
- EC50 [1]: > 5 mg/kg/day
- Survival [2]: 5
- Survival [3]: 5
- Survival [4]: 5
- Survival [5]: 0
- Survival [7]: 5
- Survival [8]: 5
- IC50 [17]: 0.22 µM
- Survival [22]: 0
- Parasitemia [9]: 21%
- Parasitemia [18]: 20%
- Parasitemia [12]: 21%
- Parasitemia [15]: 21%
- Parasitemia [16]: 12%
- Parasitemia [23]: 21%
- IC50 [21]: 0.2 µM
